This is a sample that favours compounds with a hit; in the whole collection about 1.6% have one here.
PPC-1+TRAIL kill = PPC-1 cancer cell killing with TRAIL present; cell killing (% activity), % at 4 µM or 5 µM; PPC-1 cells + TRAIL, ATPLite viability luminescence; 220,000 compounds, 0.41% hits;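 active = cell killing above 50% in the first pass at 4 µM, then a duplicate retest at 5 µM averaging 50% or more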;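 note: plate controls were cells with TRAIL plus DMSO for no effect and medium-only wells lacking cells for full effect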
TRAIL sens C8 = sensitizes caspase-8 expressing cells to TRAIL; NB7+C8 cells + TRAIL, ATPlite viability luminescence; inhibition (viability loss, TRAIL sensitization), % at 10 µM; 360,000 compounds, 1% hits; AID 624354;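 active = compounds causing at least 50% loss of cell viability in the single-dose screen, relative to plate controls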
FLuc inh counter = counter-screen for luciferase assay inhibitors: firefly luciferase inhibition. AID 1006. inhibition, % at 10 µM. 200,000 compounds, 1.5% hits. ATPLite firefly luciferase biochemical luminescence, 10 min;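 active = inhibition above about 50% when tested at 10 µM, limit read from the data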
FLuc stim CS = affects firefly luciferase, flagging false hits in luciferase stimulation screens. ATPlite luciferase biochemical, luminescence, 10 min; 0 = ATP-free wells, 1 = DMSO control. activation factor at 10 µM. 200,000 tested, under 10 active;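 active = luciferase activation factor, scaled between plate controls, of at least 2 with compound at 10 µM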
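System: cell-free luciferase reagent; medium: PBS as buffer for the ATP substrate; doses: test compounds dosed from 2 mM stocks in 100% DMSO; incubation: 10 min, room temperature; measured by: luminescence from luciferase reaction; read-out: luciferase activation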
* hit, by the source's call.

For Cn1c(N)c(C(=O)COC(=O)c2ccccc2C(=O)c2ccc(Cl)c([N+](=O)[O-])c2)c(=O)n(C)c1=O the results were TRAIL sens C8 92*.
Screening O=C(Nc1sc2c(c1C(=O)O)CCCCC2)c1cccs1 returned PPC-1+TRAIL kill 49, TRAIL sens C8 22, FLuc inh counter 84* and FLuc stim CS 0.2.
For CCCCC1CCC(C(=O)N(CCCC)c2c(N)n(CCCC)c(=O)[nH]c2=O)CC1 (centres undefined) the results were TRAIL sens C8 72*.
`Cc1cc(C(=O)COC(=O)c2cccc(S(=O)(=O)N(C)C)c2)c(C)n1CC1CCCO1` (centres undefined) gave TRAIL sens C8 62*.
Screening COc1ccc(C(=O)/C=C/c2ccccc2)c(OC)c1 returned PPC-1+TRAIL kill 16, TRAIL sens C8 26, FLuc inh counter 39 and FLuc stim CS 0.6.
Screening Cc1ccc(C(=O)Nc2ccccc2N2CCCC2)cc1 returned TRAIL sens C8 29.
For Cc1oc2c(c1C(=O)c1ccc(Cl)cc1)C(=O)C(=O)c1ccccc1-2 the results were PPC-1+TRAIL kill 14, TRAIL sens C8 94*, FLuc inh counter -10 and FLuc stim CS 1.1.
`COc1ccc(-c2cc3nc4n(c(=O)c3s2)CCC4)cc1` gave PPC-1+TRAIL kill -11, TRAIL sens C8 71*, FLuc inh counter 84* and FLuc stim CS 0.2.
For O=S(=O)(Nc1ccccn1)c1ccc(Cl)c2ccccc12 the results were PPC-1+TRAIL kill 4, TRAIL sens C8 2, FLuc inh counter 1 and FLuc stim CS 1.
C1CCCCCC(NCCN2CCNCC2)CCCCC1 was read as PPC-1+TRAIL kill 11 and TRAIL sens C8 10.
CCCCn1c(N)c(N(CCC)C(=O)C2CCCC2)c(=O)[nH]c1=O was read as TRAIL sens C8 29.
For Cc1ccc(-c2nc3cc(N)ccc3o2)cc1Br the results were TRAIL sens C8 24.
Cc1ccn2cc(-c3cccc(NC(=O)CCC(=O)O)c3)nc2c1 was read as TRAIL sens C8 59*.
`CC(C)(C)c1ccc(-c2nc3[nH]c(=O)cc(NC(=O)c4ccco4)n3n2)cc1` gave TRAIL sens C8 62*.
`C/C(=N\NC(=O)c1csc(C)c1C)c1ccc(C)s1` gave PPC-1+TRAIL kill 12, TRAIL sens C8 13, FLuc inh counter 7 and FLuc stim CS 0.9.
For COc1ccc(/C=N/Nc2nc3ccccc3c(=O)n2-c2ccccc2)cc1OC the results were PPC-1+TRAIL kill 27, TRAIL sens C8 53*, FLuc inh counter 69* and FLuc stim CS 0.3.
For Cc1cc(C)c(C#N)c(SCc2cn3ccccc3n2)n1 the results were PPC-1+TRAIL kill 68*, TRAIL sens C8 1, FLuc inh counter 4 and FLuc stim CS 1.
For c1ccc(Nc2nc(-c3cccs3)cs2)nc1 the results were PPC-1+TRAIL kill 13, TRAIL sens C8 30, FLuc inh counter 68* and FLuc stim CS 0.3.
`CC(C)(C)NCCC(O)c1cc(C(F)(F)F)nc2c(C(F)(F)F)cccc12` (centres undefined) gave TRAIL sens C8 91*.
O=C(CCl)N(c1ccc(Cl)cc1)c1c[nH]c2ccccc12 was read as PPC-1+TRAIL kill 34, TRAIL sens C8 89*, FLuc inh counter 4 and FLuc stim CS 1.
For CC(/C=C/c1ccc(N(C)C)cc1)=N\N=C(/N)SC1CC(=O)N(c2ccc(C(=O)O)cc2)C1=O (centres undefined) the results were PPC-1+TRAIL kill 54*, TRAIL sens C8 46, FLuc inh counter 69* and FLuc stim CS 0.3.
`COc1cccc(C=O)c1OCCN1C(=O)c2ccccc2C1=O` gave TRAIL sens C8 -9.
CCN=c1scc(C)n1/N=C/c1cc(Br)c(O)c(Br)c1 was read as PPC-1+TRAIL kill 19, TRAIL sens C8 6, FLuc inh counter 7 and FLuc stim CS 0.9.
Screening Cc1ccc(-c2nn(CC(=O)NCc3cc(-c4nn(C)c(=O)c5ccccc45)ccc3C)c(=O)c3ccccc23)cc1 returned PPC-1+TRAIL kill 32, TRAIL sens C8 62*, FLuc inh counter -6 and FLuc stim CS 1.1.
For CCN(CC)S(=O)(=O)c1ccc(S(=O)(=O)N2CCC(N3CCCCC3)CC2)cc1 the results were TRAIL sens C8 8.
For CN1CC(c2ccccc2)C2(SC(=S)N(Cc3ccco3)C2=O)C12C(=O)Nc1ccccc12 (centres undefined) the results were PPC-1+TRAIL kill 18, TRAIL sens C8 50*, FLuc inh counter -2 and FLuc stim CS 1.
Screening O=c1c2sccc2n(Cc2cccc(F)c2)c(=O)n1-c1ccc(F)cc1 returned PPC-1+TRAIL kill 11, TRAIL sens C8 2, FLuc inh counter -2 and FLuc stim CS 1.
Screening O=C(O)Cc1ccc(NC(=O)c2ccc(NC(=O)c3ccco3)cc2)cc1 returned PPC-1+TRAIL kill -4, TRAIL sens C8 4, FLuc inh counter 0 and FLuc stim CS 1.
O=C(C[C@H]1C/C=C\C[C@H](NC(=O)OCC2c3ccccc3-c3ccccc32)C(=O)O[C@H](c2ccccc2)CNC1=O)N[C@H](CO)Cc1ccccc1 was read as TRAIL sens C8 85*.

Screens (PubChem)
